From ChEMBL document CHEMBL1121917, “Structure--activity relationships in a broad-spectrum anthelmintic series. Acid chloride phenylhydrazones. 1. Aryl substitutions and chloride variations” (1981) come the findings set out here.

The species named for experiment [1] is Canis familiaris. The experiment is described as follows: Percent reduction in Uncinaria eggs per gram, after oral treatment of 100 mg/dog dose of compound in a single treatment. Type of experiment: functional, Canis lupus familiaris, Egg. The procedure, abridged: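 Dogs naturally infected with Toxascaris leonina were experimentally infected with mixed Ancylostoma caninum and Uncinaria stenocephala larvae. Finely ground compound was given orally in gelatin capsules. Three egg count determinations were made before and three after treatment in each experiment.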

Experiment [2] is filed under the species Canis familiaris. The experiment can be described thus: Percent reduction in Ancylostoma eggs per gram, after oral treatment of 100 mg/dog dose of compound in a single treatment. Type of experiment: functional, Canis lupus familiaris, Egg. In short, it runs like this:
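Dogs naturally infected with Toxascaris leonina were experimentally infected with mixed Ancylostoma caninum and Uncinaria stenocephala larvae. Finely ground compound was given orally in gelatin capsules. Fecal egg counts were taken three times before and three times after treatment, and activity was taken as the fall in egg counts.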

For the next experiment, the species on record is Mus musculus. The experiment is described as follows: Percent clearance of Nematospiroides dubius from mouse after oral treatment of 7.5 mg/mouse/day. Type of experiment: functional. The procedure, abridged:
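Mice naturally carrying Syphacia obvelata were experimentally infected with Nematospiroides dubius and Hymenolepis nana, then grouped after a 2-week prepatency. Finely ground compound was suspended in aqueous 0.10% carboxymethylcellulose, 0.04% polysorbate 80 and 0.0042% polyparaben, and 0.1 mL was given orally by cannula once daily for 4 days to five mice. Necropsy followed 2 days later, scoring presence or absence of each parasite. Control clearance was subtracted from the treated clearance.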

Experiment [3] relates to Ovis aries. The experiment can be described thus: Percent reduction in Trichuris eggs per gram, after treatment with 100 mg/kg dose of compound perorally in sheep. Type of experiment: functional, Egg. To be noted: route oral. In short, it runs like this:
(§1)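 Naturally parasitized lambs, dosed orally either with a suspension by stomach tube or with finely ground compound in gelatin capsules by balling gun. Activity was scored by the clinical test method, meaning a significant fall in helminth egg counts after treatment.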

The test system of experiment [4] is Ovis aries. The experiment is described as follows: Percent reduction in Haemonchus eggs per gram, after treatment with 100 mg/kg dose of compound perorally in sheep. The note with it: route oral. Type of experiment: functional, Egg. In short, it runs like this: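 Naturally parasitized lambs received compound orally, either as the aqueous suspension by stomach tube or as finely ground powder in gelatin capsules by balling gun. Activity was judged by the clinical test method, as a significant decrease in posttreatment helminth egg counts.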

For experiment [5], the system named is Ovis aries. The experiment can be described thus: Percent reduction in Oesophagostomum eggs per gram, after treatment with 100 mg/kg dose of compound perorally in sheep. Type of experiment: functional, Egg. To be noted: route oral. In short, it runs like this: (§2)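 Naturally parasitized lambs were dosed orally at the stated mg/kg. Dosing was either as a suspension of finely ground compound by stomach tube, or as ground compound weighed into gelatin capsules and given by balling gun. Activity was scored by the clinical test method: the decrease in posttreatment helminth eggs per gram.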

The subject of experiment [6] is Ovis aries. The experiment can be described thus: Percent reduction in Moniezia eggs per gram, after treatment with 100 mg/kg dose of compound perorally in sheep. Type of experiment: functional, Egg. The note with it: route oral. The procedure, abridged: as §2
For experiment [7], the system named is Ovis aries. The experiment is described as follows: Percent reduction in Trichostrongylus eggs per gram, after treatment with 100 mg/kg dose of compound perorally in sheep. Type of experiment: functional, Egg. To be noted: route oral. The procedure, abridged: as §1
The subject of experiment [8] is Ovis aries. The experiment can be described thus: Percent reduction in Nematodirus eggs per gram, after treatment with 100 mg/kg dose of compound perorally in sheep. The note with it: route oral. Type of experiment: functional, Egg. In short, it runs like this:
as §2

In experiment [9] the test system is Ovis aries. The experiment is described as follows: Percent reduction in Ostertagia eggs per gram, after treatment with 100 mg/kg dose of compound perorally in sheep. Type of experiment: functional, Egg. The note with it: route oral. In short, it runs like this: as §2
In experiment [10] the test system is Ovis aries. The experiment can be described thus: Percent reduction in Strongyloides eggs per gram, after treatment with 100 mg/kg dose of compound perorally in sheep. Type of experiment: functional, Egg. To be noted: route oral. The procedure, abridged:
as §1

On to `O=[N+]([O-])c1ccc(N/N=C(\Cl)c2ccccc2)cc1`, for which the Reduction in the experiment listed under Canis familiaris [1] came to 0%; in the experiment listed under Canis familiaris [2] it was 0%; in the experiment with Ovis aries [3] it was 100%; in the experiment with Ovis aries [4], 0%; in the experiment with Ovis aries [5] it was 0%; in the experiment on Ovis aries [6], 100%. The Reduction in the experiment with Ovis aries [7] worked out at 57%; in the experiment with Ovis aries [8], 0%; with Ovis aries [9], 33%; in the experiment with Ovis aries [10], 58%. In the experiment listed under Mus musculus, this compound gave a Parasite_Clearance of 0%.
